ChEMBL document CHEMBL4406805, “Development of Inhibitors against Mycobacterium abscessus tRNA (m1G37) Methyltransferase (TrmD) Using Fragment-Based Approaches” (J Med Chem, 2019)
In brackets after ≈: the same amount, converted by molar mass. Activity calls are given as the source filed them. No cut-off for these calls is given here.

Columns and labels:
[1] = test system: Mycobacteroides abscessus; test: Binding affinity to Mycobacterium abscessus N-terminal His-tagged 3C protease linked full length tRNA (m1-G37) methyltransferase expressed in Escherichia coli BL21(DE3) assessed as change in melting temperature at 100 uM by SYPRO Orange dye based DSF assay
In short: (§1)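 DSF with 10 μM Mab TrmD (His-tag cleaved) in 50 mM HEPES pH 7.5, 500 mM NaCl, 5x SYPRO Orange. Final DMSO was 5%, either as ligand stock or as DMSO alone. Samples were ramped from 25 to 95 °C in 0.5 °C steps of 30 s. ΔTm was taken relative to the DMSO control.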

[2] = Binding affinity to Mycobacterium abscessus N-terminal His-tagged 3C protease linked full length tRNA (m1-G37) methyltransferase expressed in Escherichia coli BL21(DE3) by isothermal titration calorimetry; design: species or system Mycobacteroides abscessus
In short: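 ITC at 25 °C. TrmD (33 or 100 μM in cell) was dialysed overnight at 4 °C into 50 mM HEPES pH 7.5, 500 mM NaCl, 5% glycerol, with final DMSO 2–10%. Ligand:protein was 10–20:1. A 0.2 μL injection was discarded, followed by 19×2 or 39×1 μL injections at 60–150 s spacing. No-protein blanks were subtracted. Data were fitted to a one-site model (N fixed at 1 for weak binders). Mostly n = 1 with fit error; SD when n > 1.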

[3] = test system: Mycobacteroides abscessus; test: Binding affinity to Mycobacterium abscessus N-terminal His-tagged 3C protease linked full length tRNA (m1-G37) methyltransferase expressed in Escherichia coli BL21(DE3) assessed as change in melting temperature at 5 mM by SYPRO Orange dye based DSF assay; in short: as §1
[4] = test system: Mycobacteroides abscessus; test: Binding affinity to Mycobacterium abscessus N-terminal His-tagged 3C protease linked full length tRNA (m1-G37) methyltransferase expressed in Escherichia coli BL21(DE3) after 15 mins by mass Spectrometry
In short: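 Native nanoESI-MS. His-tag was removed with 3C protease before IMAC and gel filtration. TrmD was exchanged into 200 mM ammonium acetate pH 7.0. Protein (20 μM in titration) was equilibrated at room temperature for at least 15 min alone or with ligand (12.5–100 μM; 100 μM for screening) in 5% DMSO. Read-out was ligand occupancy (singly or doubly bound) of the 13+ and 14+ charge states.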

[5] = test system: Mycobacterium tuberculosis; test: Antimycobacterial activity against Mycobacterium tuberculosis H37Rv incubated for 2 weeks in presence of 7H9/DPPC medium; format: functional; conditions: 336 h
[6] = test system: Mycobacterium tuberculosis; test: Antimycobacterial activity against Mycobacterium tuberculosis H37Rv incubated for 2 weeks in presence of GAST-Fe medium; format: functional; conditions: 336 h
[7] = Antimycobacterial activity against Mycobacterium abscessus subsp. abscessus ATCC 19977 by CLSI M07-A9 protocol based method; format: functional; conditions: Mycobacteroides abscessus
[8] = test system: Mycobacterium tuberculosis; test: Antimycobacterial activity against Mycobacterium tuberculosis H37Rv incubated for 2 weeks in presence of 7H9/ADC medium; format: functional; conditions: 336 h
[9] = test system: Mycobacterium tuberculosis; test: Antimycobacterial activity against Mycobacterium tuberculosis H37Rv incubated for 2 weeks in presence of 7H9/glucose medium; format: functional; conditions: 336 h
[10] = test system: Mycobacteroides abscessus; test: Binding affinity to Mycobacterium abscessus N-terminal His-tagged 3C protease linked full length tRNA (m1-G37) methyltransferase expressed in Escherichia coli BL21(DE3) by reverse isothermal titration calorimetry
In short: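 Reverse ITC at 25 °C. 420 μM TrmD was injected into 35 μM ligand in the cell. Buffer was 50 mM HEPES pH 7.5, 500 mM NaCl, 5% glycerol with DMSO; blank titrations were subtracted. Data were fitted to a one-site binding model, otherwise as for forward titrations.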

| Compound | ΔTm [1] [°C] | Kd [2] [µM] | other results |
| --- | --- | --- | --- |
| COc1cc(COC(=O)c2cn[nH]c2)cc(N2CCCC2)c1 | 3 | 10 |  |
| COC(=O)c1ccc(COC(=O)c2cn[nH]c2)cc1 | 0.9 |  |  |
| N#Cc1c(N)n[nH]c1-c1ccc2ccn(Cc3ccnc4ccccc34)c2c1 | 10.3 |  |  |
| O=C(O)c1ccc2cc[nH]c2c1 |  |  | ΔTm [3]: -0.6 °C |
| N#Cc1c(N)n[nH]c1-c1ccc2cc[nH]c2c1 | 4.4 | 5 |  |
| COc1cccc(Cn2ccc3ccc(-c4cc(N)n[nH]4)cc32)c1 | 4.6 | 13 |  |
| Nc1cc(-c2ccc3ccn(Cc4ccccc4)c3c2)[nH]n1 | 3.4 | 19 | Activity [4]: Active |
| N#Cc1ccccc1Cn1ccc2ccc(-c3cc(N)n[nH]3)cc21 | 4.4 | 12 |  |
| Nc1cc(-c2ccccc2)n[nH]1 |  |  | ΔTm [3]: 1.5 °C |
| NC(=O)c1ccccc1Cn1ccc2ccc(-c3cc(N)n[nH]3)cc21 | 1.4 |  |  |
| O=C(OCc1cccc(OCc2ccccn2)c1)c1cn[nH]c1 | 2.5 |  |  |
| N#Cc1c(N)n[nH]c1-c1ccc2ccn(Cc3ccccn3)c2c1 | 8.3 | 0.5 |  |
| OB(O)c1ccc2cc[nH]c2c1 |  | 260 | ΔTm [3]: 4 °C |
| COc1cccc(-c2cc(N)n[nH]2)c1 |  |  | ΔTm [3]: -0.5 °C |
| COc1cc(COC(=O)c2cn[nH]c2)cc(Cc2cccnc2)c1 | 3 | 12 |  |
| N#Cc1c(N)n[nH]c1-c1ccc2ccn(Cc3ccc(CN4CCOCC4)cc3)c2c1 | 12.6 |  | MIC [5]: 50 µM; MIC [6]: 50 µM; MIC [7]: 50 µM (≈ 20.6 µg/mL); MIC [8]: > 100 µM; MIC [9]: 100 µM |
| N#Cc1c(N)n[nH]c1-c1ccc2ccn(Cc3ccc(CN4CCCC4)cc3)c2c1 | 12.9 | 27 | MIC [5]: 12.5 µM; MIC [7]: 50 µM (≈ 19.8 µg/mL); Activity [4]: Active; MIC [8]: > 100 µM; MIC [9]: 25 µM |
| CCNC(=O)c1cn[nH]c1 |  |  | ΔTm [3]: 0.4 °C |
| CCOC(=O)c1cn[nH]c1 | 0.4 | 89 | ΔTm [3]: 4 °C |
| COc1cc(COC(=O)c2cn[nH]c2)cc(-c2cccnc2)c1 | 3.8 | 6.7 |  |
| CCOC(=O)c1cnn(CC#Cc2cc(COC(=O)c3cn[nH]c3)cc(OC)c2)c1 | 9.6 | 4.6 |  |
| Nc1cc(-c2ccc3ccn(Cc4ccc(CN5CCCCC5)cc4)c3c2)[nH]n1 | 7.2 |  | MIC [5]: 12.5 µM; MIC [6]: 50 µM; MIC [7]: 50 µM (≈ 19.3 µg/mL); MIC [8]: > 100 µM; MIC [9]: 25 µM |
| CN1CCCC(Cn2ccc3ccc(-c4[nH]nc(N)c4C#N)cc32)C1 (racemic) | 10.9 | 0.36 | Activity [10]: Active |
| CC(C)N1CCN(Cc2ccc(Cn3ccc4ccc(-c5[nH]nc(N)c5C#N)cc43)cc2)CC1 | 11.9 |  | MIC [5]: 1.6 µM; MIC [6]: 6.3 µM; MIC [7]: 50 µM (≈ 22.7 µg/mL); MIC [8]: 12.5 µM; MIC [9]: 2.3 µM |
| CN1CCN(Cc2ccc(Cn3ccc4ccc(-c5[nH]nc(N)c5C#N)cc43)cc2)CC1 | 12 | 73 | MIC [5]: 6.3 µM; MIC [6]: 25 µM; MIC [7]: 50 µM (≈ 21.3 µg/mL); MIC [9]: 12.5 µM |

| Compound | ΔTm [1] [°C] | Kd [2] [µM] | other results |
| --- | --- | --- | --- |
| COC(=O)COc1cccc(COC(=O)c2cn[nH]c2)c1 | 2.6 | 10 |  |
| N#Cc1c(N)n[nH]c1-c1ccc2ccn(Cc3ccccc3)c2c1 | 10.1 |  | Activity [4]: Active |
| N#Cc1c(N)n[nH]c1-c1ccc2ccn(Cc3cccnc3O)c2c1 | 5.5 | 3.2 |  |
| N#Cc1cccc(COC(=O)c2cn[nH]c2)c1 | 2.8 | 30 |  |
| N#Cc1c(N)n[nH]c1-c1ccc2ccn(Cc3ccncc3)c2c1 | 11.5 | 0.12 | MIC [6]: 50 µM; MIC [7]: 50 µM (≈ 15.7 µg/mL); MIC [8]: > 100 µM |
| CN1CCCCC1Cn1ccc2ccc(-c3[nH]nc(N)c3C#N)cc21 (racemic) | 8.8 | 0.59 |  |
| N#Cc1c(N)n[nH]c1-c1ccc2ccn(Cc3ccc(CN4CCCCC4)cc3)c2c1 | 12.6 |  | MIC [6]: 50 µM; MIC [7]: 50 µM (≈ 20.5 µg/mL); MIC [8]: 100 µM; MIC [9]: 25 µM |
| N#Cc1c(N)n[nH]c1-c1ccc2ccn(Cc3ccc(CN4CCCC4)cn3)c2c1 | 12 | 92 | MIC [7]: 50 µM (≈ 19.9 µg/mL) |
| Nc1cc(-c2ccc3cc[nH]c3c2)[nH]n1 | 1.1 | 110 | ΔTm [3]: 4.8 °C |
| Nc1cc(-c2ccc3ccn(Cc4ccc(CN5CCCC5)cc4)c3c2)[nH]n1 | 7 | 490 | MIC [5]: 6.3 µM; MIC [6]: 25 µM; MIC [7]: 50 µM (≈ 18.6 µg/mL); MIC [8]: 100 µM; MIC [9]: 12.5 µM |
| O=C(OCc1ccc([N+](=O)[O-])cc1)c1cn[nH]c1 | 0.4 |  |  |
| N#Cc1c(N)n[nH]c1-c1ccc2c(Cl)cn(Cc3cccnc3)c2c1 | 5.8 | 8.5 |  |
| COc1ccc(Cn2ccc3ccc(-c4cc(N)n[nH]4)cc32)cc1 | 3.4 | 59 |  |
| N#Cc1c(N)n[nH]c1-c1ccc2ccn(Cc3ccc(O)nc3)c2c1 | 8.3 | 1.3 |  |
| Nc1cc(-c2ccc3ccn(Cc4ccccn4)c3c2)[nH]n1 | 3.1 | 12 |  |
| COc1cccc(COC(=O)c2cn[nH]c2)c1 | 3.5 | 14 |  |
| CCOc1cccc(COC(=O)c2cn[nH]c2)c1 | 3.1 | 11 |  |
| Cc1c(N)n[nH]c1-c1ccc2ccn(Cc3ccc(CN4CCCC4)cc3)c2c1 | 6.1 |  |  |
| O=C(OCc1ccccc1)c1cn[nH]c1 | 3.1 | 33 |  |
| N#Cc1c(N)n[nH]c1-c1ccc2ccn(Cc3cccnc3)c2c1 | 10.5 | 0.18 |  |
| Cc1ccc(-c2cc(N)[nH]n2)cc1 |  |  | ΔTm [3]: 1.4 °C |
| COc1ccc(-c2cc(N)[nH]n2)cc1 |  | 170 | ΔTm [3]: 3 °C |
| O=C(OCc1cccc(OCCc2ccccc2)c1)c1cn[nH]c1 | 3 |  |  |
| OB(O)c1ccc2[nH]ccc2c1 |  |  | ΔTm [3]: 1.3 °C |
